The results in this text go back to ChEMBL document CHEMBL3627690, “Scaffold-Hopping and Structure-Based Discovery of Potent, Selective, And Brain Penetrant N-(1H-Pyrazol-3-yl)pyridin-2-amine Inhibitors of Dual Leucine Zipper Kinase (DLK, MAP3K12)” (J Med Chem, 2015).

Data set [1] concerns the target RAC-alpha serine/threonine-protein kinase (Homo sapiens) (UniProt P31749). In words: Inhibition of AKT1 (unknown origin) at 1 uM by FRET method. In short, it runs like this:
(§1)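 SelectScreen panel of 58 kinases, each tested at a single 1 µM compound concentration. Read-out was Z′-LYTE FRET of labeled peptide phosphorylation, run by the vendor's protocols, reported as percent inhibition.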

In data set [2] the target is TAK1/TAB1 (Homo sapiens) (UniProt Q15750+O43318). In words: Inhibition of TAK1-TAB1 (unknown origin) at 1 uM by FRET method. It counts as protein-complex assay. An outline of the steps: (§2)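 Single-point screen at 1 uM against a panel of 58 representative kinases. Readout was labeled-peptide phosphorylation by FRET (Z′-LYTE), using the vendor's protocols.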
In data set [3] the target is Phosphorylase b kinase gamma catalytic chain, liver/testis isoform (Homo sapiens) (UniProt P15735). Nature of the data set: Inhibition of PhKgamma2 (unknown origin) at 1 uM by FRET method. An outline of the steps: as §2
Data set [4] addresses Mast/stem cell growth factor receptor Kit (Homo sapiens, UniProt P10721). Nature of the data set: Inhibition of Kit (unknown origin) at 1 uM by FRET method. An outline of the steps: as §1
For data set [5], the target named is Dual specificity mitogen-activated protein kinase kinase 4 (Homo sapiens, UniProt P45985). In words: Inhibition of MKK4 (unknown origin) using KFMMTPpYVVTR substrate incubated for 1 hr measured by MpTPpYV probe-based fluorescence polarization assay. An outline of the steps: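 MKK4 at 30 nM was incubated with 100 µM KFMMTPpYVVTR peptide, 5 µM ATP and 3.3 nM fluorescent MpTPpYV probe. Buffer was 50 mM HEPES pH 7.5 with 5 mM MgCl2 and 10 mM DTT. Reaction ran 1 h at 23 °C, was stopped with EDTA plus anti-phospho-JNK antibody, and read by FP (ex 633/em 670 nm). Activity was normalized to the positive control.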

Data set [6] deals with Mus musculus. In words: Reduction of p-c-Jun level in retina of optic nerve crush injury mouse model at 75 mg/kg, po administered 30 mins prior to nerve crush injury measured at 6 hrs by MSD ELISA. It counts as functional, organism-based. An outline of the steps:
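C57/Bl6 mice were dosed orally with a methylcellulose suspension or vehicle 30 min before optic nerve crush. Retinal p-c-Jun was measured 6 h after injury by MSD ELISA. Values are expressed relative to uncrushed vehicle controls as mean ± SEM with individual animals.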

In data set [7] the target is Tyrosine-protein kinase JAK3 (Homo sapiens) (UniProt P52333). In words: Inhibition of JAK3 (unknown origin) at 1 uM by FRET method. In short, it runs like this: as §1
In data set [8] the target is Serine/threonine-protein kinase PLK1 (Homo sapiens) (UniProt P53350). In words: Inhibition of PLK1 (unknown origin) at 1 uM by FRET method. In short, it runs like this:
as §2

Data set [9] is described as follows: Neuroprotective activity in Wistar rat DRG neuronal cells by neurodegeration assay. The class given is functional, cell-based.
Data set [10] can be described thus: Cmax in mouse at 50 mg/kg, po. It counts as ADME, organism-based. On the set-up: dose 50 mg/kg, route oral. To be noted: in vivo. In short, it runs like this: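 C57/Bl6 mice were given a single 50 mg/kg oral dose as an MCT suspension. Plasma was sampled over 0–6 h for Cmax, Tmax and AUC0–6h.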
The target of data set [11] is Insulin-like growth factor 1 receptor (Homo sapiens) (UniProt P08069). Nature of the data set: Inhibition of IGF1R (unknown origin) at 1 uM by FRET method. An outline of the steps:
as §1

In data set [12] the target is Mitogen-activated protein kinase kinase kinase 9 (Homo sapiens, UniProt P80192). In words: Inhibition of MLK1 (unknown origin) at 1 uM by FRET method. An outline of the steps: as §2
Data set [13] concerns the target T1, Mitogen-activated protein kinase kinase kinase 12 (Homo sapiens) (UniProt Q12852).
T1 sequence (whole entry): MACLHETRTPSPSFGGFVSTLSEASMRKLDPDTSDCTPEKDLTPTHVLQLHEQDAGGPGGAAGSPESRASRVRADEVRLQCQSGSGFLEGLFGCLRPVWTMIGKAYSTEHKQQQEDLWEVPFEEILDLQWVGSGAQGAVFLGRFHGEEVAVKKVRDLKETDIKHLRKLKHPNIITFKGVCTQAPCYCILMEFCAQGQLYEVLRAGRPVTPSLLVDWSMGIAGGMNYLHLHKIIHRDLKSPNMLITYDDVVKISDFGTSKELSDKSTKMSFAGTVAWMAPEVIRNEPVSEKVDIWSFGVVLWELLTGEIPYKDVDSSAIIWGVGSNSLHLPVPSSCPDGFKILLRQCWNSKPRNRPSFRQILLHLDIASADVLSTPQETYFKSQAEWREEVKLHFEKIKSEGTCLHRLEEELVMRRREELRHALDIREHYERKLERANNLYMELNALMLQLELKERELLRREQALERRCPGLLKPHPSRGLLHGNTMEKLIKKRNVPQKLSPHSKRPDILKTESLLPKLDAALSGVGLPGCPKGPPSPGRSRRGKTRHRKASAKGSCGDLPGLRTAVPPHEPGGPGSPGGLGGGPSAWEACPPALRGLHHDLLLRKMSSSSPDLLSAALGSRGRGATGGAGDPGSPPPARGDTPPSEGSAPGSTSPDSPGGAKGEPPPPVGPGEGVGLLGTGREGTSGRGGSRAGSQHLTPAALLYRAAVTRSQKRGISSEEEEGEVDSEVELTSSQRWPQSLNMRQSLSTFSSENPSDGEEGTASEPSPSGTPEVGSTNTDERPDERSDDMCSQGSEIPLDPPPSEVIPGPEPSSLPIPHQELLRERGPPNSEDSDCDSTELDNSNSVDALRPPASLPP
Nature of the data set: Inhibition of Flag DLK (unknown origin) transfected in HEK293 cells assessed as reduction of phosphorylation of MKK7 at 0.1 to 10 uM incubated for 5 hrs measured by Western blot analysis. The class given is cell-based. An outline of the steps: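 HEK293 cells were transfected with Flag-tagged DLK, with kinase-dead DLK K152A as comparator, 24 h before compound addition. Cells were then exposed to compound for 5 h. Phospho-MKK4, phospho-MKK7, phospho-JNK and phospho-c-Jun were probed.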
Background: In western blotting, separated proteins are transferred to a membrane and probed.

In data set [14] the test system is HEK293. Nature of the data set: Effect on total JNK protein level in HEK293 cells transfected with Flag DLK (unknown origin) at 0.1 to 10 uM incubated for 5 hrs by Western blot analysis. The conditions noted are these: human, hek293, 5 h.
For data set [15], the target named is 5'-AMP-activated protein kinase catalytic subunit alpha-1 (Homo sapiens) (UniProt Q13131). In words: Inhibition of PRKAA1 (unknown origin) at 1 uM by FRET method. An outline of the steps: as §2
Data set [16] concerns the target Mitogen-activated protein kinase 14 (Homo sapiens) (UniProt Q16539). Nature of the data set: Inhibition of p38alpha (unknown origin) at 1 uM by FRET method. An outline of the steps:
as §2

Data set [17] concerns the target Serine/threonine-protein kinase Chk1 (Homo sapiens) (UniProt O14757). In words: Inhibition of CHK1 (unknown origin) at 1 uM by FRET method. An outline of the steps:
as §1

Data set [18] concerns the target Activin receptor type-1B (Homo sapiens) (UniProt P36896). Nature of the data set: Inhibition of ACVR1B (unknown origin) at 1 uM by FRET method. An outline of the steps: as §1
Data set [19] deals with Hepatocyte growth factor receptor (Homo sapiens) (UniProt P08581). Nature of the data set: Inhibition of Met (unknown origin) at 1 uM by FRET method. An outline of the steps:
as §2

Data set [20] addresses CDK8/Cyclin C (Homo sapiens) (UniProt P49336+P24863). Nature of the data set: Inhibition of […]/cyclinC (unknown origin) at 1 uM by FRET method. It counts as protein-complex assay. In short, it runs like this:
as §1

Calls of active or inactive are those of the source. No cut-off for these calls is given here. Bounds are passed on as bounds.

RAC-alpha serine/threonine-protein kinase (Homo sapiens), sequence (P31749 whole entry): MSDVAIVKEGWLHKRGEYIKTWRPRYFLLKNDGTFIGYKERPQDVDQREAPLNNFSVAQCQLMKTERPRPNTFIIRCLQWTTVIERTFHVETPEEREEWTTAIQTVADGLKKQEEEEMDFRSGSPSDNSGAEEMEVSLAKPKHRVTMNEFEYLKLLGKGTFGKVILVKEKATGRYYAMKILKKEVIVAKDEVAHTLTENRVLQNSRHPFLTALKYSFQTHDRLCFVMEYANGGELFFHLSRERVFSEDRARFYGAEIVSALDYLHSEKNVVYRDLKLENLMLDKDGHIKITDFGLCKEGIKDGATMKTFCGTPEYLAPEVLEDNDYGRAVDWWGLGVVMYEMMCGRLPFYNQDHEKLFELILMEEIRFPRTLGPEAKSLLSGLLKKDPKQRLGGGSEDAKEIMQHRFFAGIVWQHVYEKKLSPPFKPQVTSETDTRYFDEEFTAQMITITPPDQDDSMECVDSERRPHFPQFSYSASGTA
Activin receptor type-1B (Homo sapiens), sequence (P36896 whole entry): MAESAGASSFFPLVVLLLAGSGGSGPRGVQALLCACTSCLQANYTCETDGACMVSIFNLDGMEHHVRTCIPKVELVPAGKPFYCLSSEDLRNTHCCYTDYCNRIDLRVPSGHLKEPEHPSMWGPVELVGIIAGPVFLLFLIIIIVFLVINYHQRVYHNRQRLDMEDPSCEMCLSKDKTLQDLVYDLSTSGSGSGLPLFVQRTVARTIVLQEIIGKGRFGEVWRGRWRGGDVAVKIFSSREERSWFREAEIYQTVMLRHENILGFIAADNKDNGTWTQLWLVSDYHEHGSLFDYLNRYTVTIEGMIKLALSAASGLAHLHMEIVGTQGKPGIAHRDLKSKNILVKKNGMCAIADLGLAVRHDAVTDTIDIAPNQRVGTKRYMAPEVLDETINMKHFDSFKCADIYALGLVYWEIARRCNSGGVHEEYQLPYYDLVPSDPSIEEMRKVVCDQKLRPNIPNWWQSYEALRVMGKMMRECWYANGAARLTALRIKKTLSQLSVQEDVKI
Tyrosine-protein kinase JAK3 (Homo sapiens), sequence (P52333 whole entry): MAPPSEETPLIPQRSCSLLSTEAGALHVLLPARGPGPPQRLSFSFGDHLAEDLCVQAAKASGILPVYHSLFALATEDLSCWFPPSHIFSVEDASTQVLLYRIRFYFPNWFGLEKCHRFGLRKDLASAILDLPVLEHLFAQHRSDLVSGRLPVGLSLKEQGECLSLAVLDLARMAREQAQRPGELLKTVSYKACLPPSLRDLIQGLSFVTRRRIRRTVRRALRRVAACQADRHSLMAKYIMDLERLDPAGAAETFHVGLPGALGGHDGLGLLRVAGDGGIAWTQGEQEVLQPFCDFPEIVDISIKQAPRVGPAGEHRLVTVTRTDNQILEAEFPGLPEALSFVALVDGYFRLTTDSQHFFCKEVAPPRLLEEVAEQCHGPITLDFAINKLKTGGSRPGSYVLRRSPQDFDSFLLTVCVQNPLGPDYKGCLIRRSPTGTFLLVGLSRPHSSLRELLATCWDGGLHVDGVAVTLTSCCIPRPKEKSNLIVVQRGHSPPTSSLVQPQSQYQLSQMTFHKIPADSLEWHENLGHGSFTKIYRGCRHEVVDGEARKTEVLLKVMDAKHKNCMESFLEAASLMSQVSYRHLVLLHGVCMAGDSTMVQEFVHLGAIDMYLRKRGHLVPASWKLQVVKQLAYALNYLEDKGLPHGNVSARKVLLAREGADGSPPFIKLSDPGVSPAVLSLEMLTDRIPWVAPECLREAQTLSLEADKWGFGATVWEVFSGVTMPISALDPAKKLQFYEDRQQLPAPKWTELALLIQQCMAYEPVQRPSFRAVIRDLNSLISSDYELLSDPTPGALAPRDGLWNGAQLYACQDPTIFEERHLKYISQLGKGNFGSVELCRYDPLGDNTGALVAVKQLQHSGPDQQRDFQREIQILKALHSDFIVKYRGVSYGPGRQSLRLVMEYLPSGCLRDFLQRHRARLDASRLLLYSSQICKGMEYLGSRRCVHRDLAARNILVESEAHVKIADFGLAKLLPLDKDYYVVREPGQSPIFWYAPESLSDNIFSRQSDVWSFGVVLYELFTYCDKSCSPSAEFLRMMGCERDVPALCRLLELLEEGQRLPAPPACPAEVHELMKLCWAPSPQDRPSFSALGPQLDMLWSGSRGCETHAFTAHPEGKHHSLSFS
Mast/stem cell growth factor receptor Kit, sequence (P10721 whole entry): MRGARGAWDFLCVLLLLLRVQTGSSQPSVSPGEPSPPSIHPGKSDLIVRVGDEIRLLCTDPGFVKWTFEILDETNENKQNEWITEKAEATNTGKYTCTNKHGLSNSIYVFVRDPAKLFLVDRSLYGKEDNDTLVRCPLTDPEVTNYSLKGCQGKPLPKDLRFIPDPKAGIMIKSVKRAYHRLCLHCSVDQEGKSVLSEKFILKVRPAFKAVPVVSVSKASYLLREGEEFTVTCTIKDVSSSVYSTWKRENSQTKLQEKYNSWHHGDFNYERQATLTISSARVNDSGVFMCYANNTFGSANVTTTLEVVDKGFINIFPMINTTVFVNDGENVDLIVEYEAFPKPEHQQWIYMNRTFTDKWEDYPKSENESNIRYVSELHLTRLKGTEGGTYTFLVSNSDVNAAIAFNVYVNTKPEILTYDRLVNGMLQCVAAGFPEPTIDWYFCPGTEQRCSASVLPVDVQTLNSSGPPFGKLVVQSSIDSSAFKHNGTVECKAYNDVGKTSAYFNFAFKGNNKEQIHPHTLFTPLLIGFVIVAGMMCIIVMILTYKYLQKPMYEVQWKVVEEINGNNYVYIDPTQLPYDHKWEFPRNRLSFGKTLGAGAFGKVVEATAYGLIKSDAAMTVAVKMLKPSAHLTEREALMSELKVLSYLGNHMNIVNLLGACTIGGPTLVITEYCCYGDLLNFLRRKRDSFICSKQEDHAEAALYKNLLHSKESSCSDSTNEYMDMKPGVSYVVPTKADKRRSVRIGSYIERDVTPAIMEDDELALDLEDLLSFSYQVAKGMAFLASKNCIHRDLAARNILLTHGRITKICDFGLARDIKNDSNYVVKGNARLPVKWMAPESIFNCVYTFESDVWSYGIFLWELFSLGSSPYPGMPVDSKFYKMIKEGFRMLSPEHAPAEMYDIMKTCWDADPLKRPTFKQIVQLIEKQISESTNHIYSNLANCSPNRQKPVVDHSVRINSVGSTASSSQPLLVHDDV
Serine/threonine-protein kinase Chk1 (Homo sapiens), sequence (O14757 whole entry): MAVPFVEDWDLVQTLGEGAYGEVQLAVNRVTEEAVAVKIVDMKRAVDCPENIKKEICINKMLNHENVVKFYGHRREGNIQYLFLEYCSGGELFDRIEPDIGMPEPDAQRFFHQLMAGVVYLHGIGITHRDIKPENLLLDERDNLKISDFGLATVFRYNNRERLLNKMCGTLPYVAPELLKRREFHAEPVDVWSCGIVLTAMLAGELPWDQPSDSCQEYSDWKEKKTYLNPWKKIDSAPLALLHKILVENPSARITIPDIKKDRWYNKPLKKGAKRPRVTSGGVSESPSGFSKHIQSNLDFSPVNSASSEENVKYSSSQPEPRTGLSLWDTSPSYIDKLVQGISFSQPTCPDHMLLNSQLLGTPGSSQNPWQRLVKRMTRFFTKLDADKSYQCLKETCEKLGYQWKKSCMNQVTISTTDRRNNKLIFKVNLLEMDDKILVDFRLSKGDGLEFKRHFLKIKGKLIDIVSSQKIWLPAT
Serine/threonine-protein kinase PLK1 (Homo sapiens), sequence (P53350 whole entry): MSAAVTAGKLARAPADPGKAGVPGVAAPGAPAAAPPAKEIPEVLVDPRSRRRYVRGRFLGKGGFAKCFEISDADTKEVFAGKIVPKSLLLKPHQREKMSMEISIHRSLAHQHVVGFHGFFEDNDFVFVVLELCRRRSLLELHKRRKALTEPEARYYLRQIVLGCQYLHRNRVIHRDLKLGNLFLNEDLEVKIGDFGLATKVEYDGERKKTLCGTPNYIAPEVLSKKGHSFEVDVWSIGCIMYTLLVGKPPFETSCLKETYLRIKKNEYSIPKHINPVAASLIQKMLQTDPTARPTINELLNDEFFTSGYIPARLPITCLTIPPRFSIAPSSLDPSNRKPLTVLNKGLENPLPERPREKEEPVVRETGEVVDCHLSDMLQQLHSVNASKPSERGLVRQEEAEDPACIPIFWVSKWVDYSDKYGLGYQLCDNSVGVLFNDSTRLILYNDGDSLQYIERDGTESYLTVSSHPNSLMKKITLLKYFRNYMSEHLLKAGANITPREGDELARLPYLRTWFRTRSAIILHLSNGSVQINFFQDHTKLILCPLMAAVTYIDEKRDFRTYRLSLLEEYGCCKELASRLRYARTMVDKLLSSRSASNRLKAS
Dual specificity mitogen-activated protein kinase kinase 4, sequence (P45985 whole entry): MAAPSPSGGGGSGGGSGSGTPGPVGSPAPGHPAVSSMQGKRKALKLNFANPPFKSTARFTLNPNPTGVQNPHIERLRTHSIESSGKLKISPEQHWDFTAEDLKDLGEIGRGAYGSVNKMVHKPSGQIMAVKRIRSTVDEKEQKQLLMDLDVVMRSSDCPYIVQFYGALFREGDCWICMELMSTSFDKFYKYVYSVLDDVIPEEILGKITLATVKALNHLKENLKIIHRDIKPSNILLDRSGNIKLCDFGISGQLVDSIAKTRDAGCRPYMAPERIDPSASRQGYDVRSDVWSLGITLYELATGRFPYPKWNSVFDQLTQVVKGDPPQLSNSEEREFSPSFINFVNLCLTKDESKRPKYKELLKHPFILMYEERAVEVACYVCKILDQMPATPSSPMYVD
Phosphorylase b kinase gamma catalytic chain, liver/testis isoform (Homo sapiens), sequence (P15735 whole entry, canonical isoform): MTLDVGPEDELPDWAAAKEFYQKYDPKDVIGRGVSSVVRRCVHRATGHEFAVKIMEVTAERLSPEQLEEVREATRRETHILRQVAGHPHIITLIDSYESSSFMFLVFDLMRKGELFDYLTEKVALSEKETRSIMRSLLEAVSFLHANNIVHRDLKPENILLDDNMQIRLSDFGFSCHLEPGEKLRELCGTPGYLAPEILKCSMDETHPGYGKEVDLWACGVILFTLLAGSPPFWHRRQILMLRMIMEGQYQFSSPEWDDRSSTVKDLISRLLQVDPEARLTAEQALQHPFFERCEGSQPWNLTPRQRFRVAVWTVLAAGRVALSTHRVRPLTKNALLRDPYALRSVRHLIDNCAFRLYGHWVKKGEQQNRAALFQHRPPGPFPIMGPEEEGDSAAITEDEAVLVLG

As usually defined, the inhibition is the drop in the measured response relative to a control, in per cent. The term IC50 denotes the concentration at which inhibition is half-maximal. Usually EC50 stands for the midpoint of the concentration-response curve. Lower therefore signals a more potent agent. One may read the Cmax as the maximum level reached in the sampled fluid or tissue. On to `N#Cc1ccnc(Nc2cc(C3CCN(C4COC4)CC3)n(C3CCCC3)n2)c1`, for which the inhibition in [1] was -3.6%; in data set [2] it was 13.6%; in data set [3], -1.9%; in data set [4], 56%; in [7], 12.5%; in [8], 7.3%. In addition, the inhibition in data set [11] was 37%; in data set [12], 4.4%; in [15], 1.8%; in data set [16], 14.6%; in [17], -2.3%; in data set [18], 7.1%. The inhibition in data set [19] came out at 23.4%; in [20], 11.6%. The 50% inhibitory concentration (IC50) in data set [5] was above 5000 nM. For the same compound, in [6], the outcome was Active. In data set [9], this compound came in with an EC50 of 2150 nM. Also, the peak level in data set [10] (Cmax) was 5.9 µM. For the same compound, the inhibition result in [13] was “Active”. Moreover, in [14], the Activity entry is “Non-toxic”.
